According to publication PMC7678623 (Angewandte Chemie (International ed. in English), 2019):

Legend:
Format in all cases: cell-based
CDK4/6 = assay: Immunoblot for CDK4/6 degradation in Jurkat cells; settings: WT Jurkat cells, 4h, Figure 3
Method in brief: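 Jurkat cells, which express both CDK4 and CDK6, were treated for 4h with test compound at 1 µM. The test compounds were degraders built on each of three CDK4/6 inhibitor scaffolds. CDK4 and CDK6 protein levels were then assessed by immunoblot.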

IKZF1/3 = assay: Immunoblot for IKZF1/3 degradation in Jurkat cells; settings: 4h, Figure 3
Molt4 cells = assay: Multiplexed MS-based quantitative proteomics; settings: 250 nM, 5h
[1] = system: CDK4/6, IKZF1/3, phosphorylated Rb; assay: Immunoblots in Granta-519 cells; settings: 1 µM, 1d
[2] = system: wildtype and Crbn−/− Jurkat cells; assay: Cell cycle profile by propidium iodide staining of DNA content; settings: 100 nM, 24h
Method in brief: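 Wildtype and Crbn−/− Jurkat cells were exposed to 100 nM test compound for 24h, alongside a parent CDK4/6 inhibitor and an imide CRBN ligand as comparators. Cells were stained with propidium iodide for DNA content, and cell cycle distribution was read from fluorescence histograms and then quantitated.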

## CN(C)C(=O)c1cc2cnc(Nc3ccc(N4CCN(CCCCNC(=O)CNc5cccc6c5C(=O)N(C5CCC(=O)NC5=O)C6=O)CC4)cn3)nc2n1C1CCCC1 (centres unmarked) [BSJ-01–187]
CDK4/6
  CDK4 and CDK6 degradation selectivity (immunoblot): selectively degraded CDK4
IKZF1/3
  IKZF1/3 degradation (immunoblot): induced degradation of IKZF1/3

## CC(=O)c1c(C)c2cnc(Nc3ccc(N4CCN(CCOCCOCCOCCNC(=O)COc5cccc6c5C(=O)N(C5CCC(=O)NC5=O)C6=O)CC4)cn3)nc2n(C2CCCC2)c1=O (centres unmarked) [BSJ-03–123]
Molt4 cells
  proteome-wide degradation selectivity: loss of CDK6, but not CDK4 or IKZF1/3
CDK4/6
  CDK4 and CDK6 degradation selectivity (immunoblot): selective CDK6 degrader
IKZF1/3
  IKZF1/3 degradation (immunoblot): none of which induced IKZF1/3 degradation

## CC(=O)c1c(C)c2cnc(Nc3ccc(N4CCN(CCCCNC(=O)COc5cccc6c5C(=O)N(C5CCC(=O)NC5=O)C6=O)CC4)cn3)nc2n(C2CCCC2)c1=O (centres unmarked) [BSJ-03–204]
Molt4 cells
  proteome-wide degradation selectivity: selective for CDK4/6 degradation
CDK4/6
  CDK4 and CDK6 degradation selectivity (immunoblot): dual CDK4/6 degrader
IKZF1/3
  IKZF1/3 degradation (immunoblot): none of which induced IKZF1/3 degradation
[1]
  CDK4/6 and IKZF1/3 protein loss (immunoblot): only resulted in degradation of CDK4/6

## CN(C)C(=O)c1cc2cnc(Nc3ccc(N4CCN(CCCCNC(=O)COc5cccc6c5C(=O)N(C5CCC(=O)NC5=O)C6=O)CC4)cn3)nc2n1C1CCCC1 (centres unmarked) [BSJ-04–132]
Molt4 cells
  CDK4 abundance change: ~ 1.9 fold change
  proteome-wide degradation selectivity: its level was reduced to a greater extent than those of CDK6, IKZF1 and IKZF3
CDK4/6
  CDK4 and CDK6 degradation selectivity (immunoblot): selective CDK4 degrader
IKZF1/3
  IKZF1/3 degradation (immunoblot): none of which induced IKZF1/3 degradation

## CC(=O)c1c(C)c2cnc(Nc3ccc(N4CCN(CC(=O)NCCOCCOCCOCCNc5cccc6c5C(=O)N(C5CCC(=O)NC5=O)C6=O)CC4)cn3)nc2n(C2CCCC2)c1=O (centres unmarked) [YKL-06–102]
CDK4/6
  CDK4 and CDK6 degradation selectivity (immunoblot): induced selective degradation of CDK6
IKZF1/3
  IKZF1/3 degradation (immunoblot): induced degradation of IKZF1/3

## Nc1cccc2c1CN(C1CCC(=O)NC1=O)C2=O (centres unmarked) [lenalidomide]
[2]; Crbn−/− Jurkat cells
  cell cycle effect (G1 arrest): had no effect
[2]; wildtype Jurkat cells
  cell cycle effect (G1 arrest): had no effect

## CC(=O)c1c(C)c2cnc(Nc3ccc(N4CCNCC4)cn3)nc2n(C2CCCC2)c1=O [palbociclib]
[2]; Crbn−/− Jurkat cells
  cell cycle effect (G1 arrest): induced profound G1 arrest in both cell lines
[2]; wildtype Jurkat cells
  cell cycle effect (G1 arrest): induced profound G1 arrest in both cell lines
[1]
  levels of phosphorylated Rb (immunoblot): reduced levels of phosphorylated Rb
